19 compounds from ChEMBL document CHEMBL3875200, “Bivalent SIRT1 inhibitors” (Bioorg Med Chem Lett, 2017) can be followed below.

The target in data set [1] is T1, NAD-dependent protein deacetylase sirtuin-1 (Homo sapiens, UniProt Q96EB6).
T1 sequence (Q96EB6 whole entry): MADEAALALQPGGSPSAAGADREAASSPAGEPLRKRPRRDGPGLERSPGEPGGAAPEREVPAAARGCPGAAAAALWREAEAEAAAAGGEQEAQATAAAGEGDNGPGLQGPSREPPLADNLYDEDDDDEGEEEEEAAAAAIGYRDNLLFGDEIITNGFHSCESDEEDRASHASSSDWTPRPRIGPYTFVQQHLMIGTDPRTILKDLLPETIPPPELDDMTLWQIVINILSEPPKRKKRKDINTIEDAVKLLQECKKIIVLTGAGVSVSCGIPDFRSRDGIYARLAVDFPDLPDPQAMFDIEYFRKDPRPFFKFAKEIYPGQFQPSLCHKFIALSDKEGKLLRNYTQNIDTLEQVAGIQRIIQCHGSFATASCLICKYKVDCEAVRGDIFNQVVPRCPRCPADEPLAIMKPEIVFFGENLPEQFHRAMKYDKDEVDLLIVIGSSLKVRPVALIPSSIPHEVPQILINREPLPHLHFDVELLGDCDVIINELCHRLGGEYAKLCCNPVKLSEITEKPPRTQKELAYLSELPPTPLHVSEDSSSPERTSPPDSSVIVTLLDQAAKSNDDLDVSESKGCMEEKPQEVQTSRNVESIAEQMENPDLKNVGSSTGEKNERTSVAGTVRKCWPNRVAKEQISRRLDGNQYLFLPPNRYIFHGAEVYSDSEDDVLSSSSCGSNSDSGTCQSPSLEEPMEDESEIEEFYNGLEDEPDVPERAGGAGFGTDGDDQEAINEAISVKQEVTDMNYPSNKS
Nature of the data set: Inhibition of recombinant human His6/GST-tagged SIRT1 expressed in Escherichia coli assessed as reduction in H2N-HK-[Nepsilon-acetyl-lysine]-LM-COOH deacetylation measured after 10 mins in presence of beta-NAD+ by RP-HPLC assay.

The species named for data set [2] is Homo sapiens. In words: Selectivity ratio of IC50 for recombinant human His6/GST-tagged SIRT1 expressed in Escherichia coli to IC50 for recombinant human His6-tagged SIRT2 (2 to 389 residues) expressed in Escherichia coli.
The target of data set [3] is T2, NAD-dependent protein deacetylase sirtuin-1 (Homo sapiens) (UniProt Q96EB6).
T2 sequence (whole entry): T1 sequence (Q96EB6 whole entry)
Nature of the data set: Non-competitive inhibition of recombinant human His6/GST-tagged SIRT1 expressed in Escherichia coli assessed as deacetylation of H2N-HK-[epsilonN-acetyl-lysine]-LM-COOH at 4 to 8.5 uM measured after 10 mins in presence of varying beta-NAD+ and constant substrate concentration by Lineweaver-Burk plot analysis. Put shortly: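 β-NAD⁺ was the varied co-substrate. An uncompetitive-intercept inhibition constant (Kii) and the apparent Km for β-NAD⁺ were derived from the kinetic data.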

The species entered for data set [4] is Homo sapiens. In words: Selectivity ratio of IC50 for recombinant human His6/GST-tagged SIRT1 expressed in Escherichia coli to IC50 for recombinant human His6-tagged SIRT3 (101 to 399 residues) expressed in Escherichia coli.
Data set [5] deals with T3, NAD-dependent protein deacetylase sirtuin-3, mitochondrial (Homo sapiens, UniProt Q9NTG7).
T3 sequence (Q9NTG7 whole entry): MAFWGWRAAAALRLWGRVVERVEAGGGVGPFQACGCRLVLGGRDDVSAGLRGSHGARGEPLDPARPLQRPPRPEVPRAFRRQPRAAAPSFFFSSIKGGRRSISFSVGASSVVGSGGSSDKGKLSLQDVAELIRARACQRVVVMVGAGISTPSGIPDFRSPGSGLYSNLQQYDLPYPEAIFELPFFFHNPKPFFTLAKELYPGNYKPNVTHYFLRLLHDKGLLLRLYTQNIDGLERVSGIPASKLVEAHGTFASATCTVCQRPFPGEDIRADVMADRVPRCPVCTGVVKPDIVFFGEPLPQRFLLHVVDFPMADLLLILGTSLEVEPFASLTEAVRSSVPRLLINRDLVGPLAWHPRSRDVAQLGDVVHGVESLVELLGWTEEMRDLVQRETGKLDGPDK
In words: Inhibition of recombinant human His6-tagged SIRT3 (101 to 399 residues) expressed in Escherichia coli assessed as inhibition of H2N-HK-[epsilonN-acetyl-lysine]-LM-COOH deacetylation measured after 10 mins in presence of beta-NAD+ by reversed-phase C18 HPLC analysis.

Data set [6] has as its target T4, NAD-dependent protein deacetylase sirtuin-2 (Homo sapiens, UniProt Q8IXJ6).
T4 sequence (Q8IXJ6 whole entry): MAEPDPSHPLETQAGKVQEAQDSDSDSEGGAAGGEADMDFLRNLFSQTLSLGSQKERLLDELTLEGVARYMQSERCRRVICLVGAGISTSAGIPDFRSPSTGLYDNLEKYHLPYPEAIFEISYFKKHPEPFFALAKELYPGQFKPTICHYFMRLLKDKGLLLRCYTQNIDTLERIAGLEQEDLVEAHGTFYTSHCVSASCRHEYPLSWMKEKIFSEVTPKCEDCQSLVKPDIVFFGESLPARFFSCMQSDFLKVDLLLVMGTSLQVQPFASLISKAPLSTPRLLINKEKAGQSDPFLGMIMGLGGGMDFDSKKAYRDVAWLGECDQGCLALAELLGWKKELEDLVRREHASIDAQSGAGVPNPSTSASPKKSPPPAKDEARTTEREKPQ
In words: Inhibition of recombinant human His6-tagged SIRT2 (2 to 389 residues) expressed in Escherichia coli assessed as inhibition of H2N-HK-[epsilonN-acetyl-lysine]-LM-COOH deacetylation measured after 12 mins in presence of beta-NAD+ by RP-HPLC analysis.

Data set [7] concerns the target T2, NAD-dependent protein deacetylase sirtuin-1 (Homo sapiens). Nature of the data set: Competitive inhibition of recombinant human His6/GST-tagged SIRT1 expressed in Escherichia coli assessed as deacetylation of H2N-HK-[epsilonN-acetyl-lysine]-LM-COOH at 4 to 8.5 uM measured after 10 mins in presence of constant beta-NAD+ and varying substrate concentration by Lineweaver-Burk plot analysis. Put shortly:
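Inhibitor tested against varied acetyl-lysine peptide substrate H2N-HK-(Nε-acetyl-lysine)-LM-COOH. A competitive inhibition constant (Kis) and the apparent Km for this peptide were derived from the kinetic data.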

Data set [8] can be described thus: Aqueous solubility of the compound. The class given is physicochemical. The following applies: buffer.
The target of data set [9] is T2, NAD-dependent protein deacetylase sirtuin-1 (Homo sapiens). In words: Reversible inhibition of recombinant human His6/GST-tagged SIRT1 expressed in Escherichia coli assessed as inhibition of H2N-HK-[epsilonN-acetyl-lysine]-LM-COOH deacetylation measured after 10 mins in presence of beta-NAD+ by Dixon plot analysis.

Molecules are shown by their SMILES. The source made the active and inactive calls. The rule behind the calls is not given here. Where only a bound is given, the exact number is not on record here.

With `CC(=O)NCCCC[C@H](NC(=O)[C@H](CCCCNC(=O)CCCCCCSc1nc2ccccc2s1)NC(=O)[C@H](CCCCNC(C)=O)NC(C)=O)C(N)=O`, in data set [1], the IC50 is 30 µM.

For the compound `CC(=O)NCCCC[C@H](NC(=O)[C@H](CCCCNC(=O)CCCCCSc1nc2ccccc2s1)NC(=O)[C@H](CCCCNC(C)=O)NC(C)=O)C(N)=O`, the Ratio IC50 in the data set listed under Homo sapiens [2] is greater than 16; in the data set listed under Homo sapiens [4], greater than 81. In addition, the inhibition entry in data set [3] and in data set [7] was “Active” throughout. The 50% inhibitory concentration (IC50) is 12.4 µM in data set [1], greater than 1000 µM in data set [5] and greater than 200 µM in [6].

Take `CC(=O)NCCCC[C@H](NC(=O)[C@H](CCCCNC(=O)CNC(=O)CNC(=O)CSc1nc2ccccc2s1)NC(=O)[C@H](CCCCNC(C)=O)NC(C)=O)C(N)=O`: the IC50 in data set [1] is 116 µM.

`CC(=O)NCCCC[C@H](NC(=O)[C@H](CCCCNC(=O)CSc1ncc(-c2ccccc2)s1)NC(=O)[C@H](CCCCNC(C)=O)NC(C)=O)C(N)=O`: the half-inhibitory concentration (IC50) in data set [1] came out at 18 µM.

With `CC(=O)NCCCC[C@H](NC(=O)[C@H](CCCCNC(=O)CCCCCCCSc1nc2c(N)ncnc2[nH]1)NC(=O)[C@H](CCCCNC(C)=O)NC(C)=O)C(N)=O`, the IC50 in data set [1] came out at 45.8 µM.

As for `CC(=O)NCCCC[C@H](NC(=O)[C@H](CCCCNC(=O)CSCc1ccccc1)NC(=O)[C@H](CCCCNC(C)=O)NC(C)=O)C(N)=O`, in data set [1], the IC50 came to 171 µM.

For `CC(=O)NCCCC[C@H](NC(=O)[C@H](CCCCNC(=O)CCCCCSc1nc2ccccc2[nH]1)NC(=O)[C@H](CCCCNC(C)=O)NC(C)=O)C(N)=O`, the concentration for half-maximal inhibition (IC50) in [1] was 187 µM.

`CC(=O)NCCCC[C@H](NC(=O)[C@H](CCCCNC(=O)CCCCCCCSc1nc2ccccc2s1)NC(=O)[C@H](CCCCNC(C)=O)NC(C)=O)C(N)=O`: in [8], the solubility entry is listed as “Insoluble”. Moreover, in data set [1], the IC50 came out at 5.3 µM.

For the compound `CC(=O)NCCCC[C@H](NC(=O)[C@H](CCCCNC(=O)CCCCCSc1nc2c(N)ncnc2[nH]1)NC(=O)[C@H](CCCCNC(C)=O)NC(C)=O)C(N)=O`, the 50% inhibitory concentration (IC50) in [1] is greater than 900 µM.

As for `CC(=O)NCCCC[C@H](NC(=O)[C@H](CCCCNC(=O)CSc1nnc(/C=C/c2ccccc2)[nH]1)NC(=O)[C@H](CCCCNC(C)=O)NC(C)=O)C(N)=O`, the concentration for half-maximal inhibition (IC50) in [1] was determined as 150 µM.

Regarding `CC(=O)NCCCC[C@H](NC(=O)[C@H](CCCCNC(=O)CCCCCSCc1ccccc1)NC(=O)[C@H](CCCCNC(C)=O)NC(C)=O)C(N)=O`, the IC50 in [1] was determined as 57.7 µM.

`CC(=O)NCCCC[C@H](NC(=O)[C@H](CCCCNC(=O)CSc1nc2ccccc2s1)NC(=O)[C@H](CCCCNC(C)=O)NC(C)=O)C(N)=O`: the concentration for half-maximal inhibition (IC50) in data set [1] turned out to be 77.5 µM.

Consider `CC(=O)NCCCC[C@H](NC(=O)[C@H](CCCCNC(=O)CNC(=O)CI)NC(=O)[C@H](CCCCNC(C)=O)NC(C)=O)C(N)=O`, for which, in data set [9], the inhibition result is “Active”. The IC50 in data set [1] is greater than 200 µM.

With `CC(=O)NCCCC[C@H](NC(=O)[C@H](CCCCNC(=O)CCCCCSc1cccc2ccccc12)NC(=O)[C@H](CCCCNC(C)=O)NC(C)=O)C(N)=O`, in data set [1], the IC50 worked out at 14.6 µM.

In the case of `CC(=O)NCCCC[C@H](NC(=O)[C@H](CCCCNC(=O)CCCCCSc1nc2ccccc2o1)NC(=O)[C@H](CCCCNC(C)=O)NC(C)=O)C(N)=O`, the concentration for half-maximal inhibition (IC50) in data set [1] worked out at 133 µM.

For `CC(=O)NCCCC[C@H](NC(=O)[C@H](CCCCNC(=O)CCCCCSc1ccc2ccccc2c1)NC(=O)[C@H](CCCCNC(C)=O)NC(C)=O)C(N)=O`, the IC50 in data set [1] amounted to 14.6 µM.

`CC(=O)NCCCC[C@H](NC(=O)[C@H](CCCCNC(=O)CI)NC(=O)[C@H](CCCCNC(C)=O)NC(C)=O)C(N)=O`: the inhibition result in data set [9] is “Active”. The half-inhibitory concentration (IC50) in [1] was 39.3 µM; in [6] it was 22.2 µM.

Turning to `CC(=O)NCCCC[C@H](NC(=O)[C@H](CCCCNC(=O)CCCSc1nc2ccccc2s1)NC(=O)[C@H](CCCCNC(C)=O)NC(C)=O)C(N)=O`, the IC50 in data set [1] came out at 27 µM.

Take `CC(=O)NCCCC[C@H](NC(=O)[C@H](CCCCNC(=O)CCCCCSc1ncc(-c2ccccc2)s1)NC(=O)[C@H](CCCCNC(C)=O)NC(C)=O)C(N)=O`: in data set [1], the half-inhibitory concentration (IC50) came out at 15.4 µM.
